Screening data as filed in PubChem BioAssay.
NS3 helicase inh – blocks Hepatitis C virus NS3 helicase unwinding | inhibition, % at 10.9 µM | NS3 helicase DNA unwinding, Cy5 molecular beacon fluorescence | AID 1800 | actives 0.56% (n = 290,000);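 active = inhibition above the mean of all tested compounds plus 3 SD, set per campaign, cut at about 35% in these data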;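 note: 0% = DMSO wells and 100% = thioflavine S control wells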
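System: HCV NS3 helicase fragment; control set: DMSO and thioflavine S; technique: Cy5 fluorescence at 0 and 60 min, beacon hairpin quenching; reagent: beacon DNA duplex substrate plus ATP; replicates: singlicate; schedule: 1 h reaction at 25 °C, ATP-initiated; medium: MOPS buffer pH 6.5 with MgCl2, DTT, Tween20, BSA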
CHOP UPR activ – activators of apoptotic arm of unfolded protein response (CHOP); CHO-CHOP luciferase reporter, UPR activation, luminescence; percent of tunicamycin response over DMSO baseline; activation, % at 10 µM; actives 0.34% (n = 330,000); AID 449763;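 active = at 10 µM dose, activation of 40% or more, normalized to positive control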;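 note: 100% = tunicamycin at 10 µg/mL and 0% = DMSO alone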
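Assay system: CHO cells with stable CHOP pathway luciferase reporter; Buffer or medium: F12 plus 10% serum; Times: 16-18 h cell attachment, then 6 h compound exposure, 37 °C; Signal: luciferase luminescence; Read-out basis: percent activation relative to tunicamycin control; Control set: tunicamycin high control, DMSO low control.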
CHOP inhibitor – CHOP inhibition in unfolded protein response; CHO-K1 CHOP-promoter luciferase, tunicamycin-induced, 15-18 h; inhibition, % at 10 µM; actives 3.8% (n = 220,000); AID 2732;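 active = compounds that reduced the stress-induced luciferase reporter signal by more than about 70% of percent inhibition, limit read from the data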;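 note: 0% = tunicamycin plus vehicle and 100% = wells without tunicamycin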
PfM18AAP inh-1 – blocks P. falciparum M18 aspartyl aminopeptidase | recombinant PfM18AAP, H-Glu-NHMec fluorogenic cleavage | inhibition, % at 7.35 µM | actives 1.2% (n = 290,000) | AID 1822;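 active = inhibition above the campaign mean inhibition over all tested compounds plus 3 SD, cut at about 28% in these data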;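 note: 0% = plate median of test compound wells and 100% = 2 mM ZnCl2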
XBP1 UPR activ – adaptive UPR (XBP1) activation; CHO-XBP1 luciferase reporter, IRE1-XBP1 UPR activation, luminescence; percent of tunicamycin response, DMSO as zero; activation, % at 20 µM; actives 0.33% (n = 330,000); AID 463104;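 active = versus positive control, 20 µM dose yields 30% or more activation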;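 note: 100% = tunicamycin at 10 µg/mL and 0% = DMSO only wells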
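incubation = overnight seeding at 37 °C, 6 h compound treatment at 37 °C | assay system = CHO-XBP1 cells stably carrying IRE1-XBP1-driven luciferase reporter | input = 1000 cells per well | detection = luciferase luminescence | dosing = single point, 20 µM final compound, 1% DMSO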
p97 inhibitor – blocks human p97 ATPase activity; P55072; inhibition, % at 8 µM; recombinant p97 ATPase, Kinase-Glo ATP luminescence, 3 h; actives 0.42% (n = 220,000); in the data active = inhibition above about 15%;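 note: 0% = DMSO vehicle and 100% = wells lacking enzyme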
Target sequence (P55072 whole entry, looked up): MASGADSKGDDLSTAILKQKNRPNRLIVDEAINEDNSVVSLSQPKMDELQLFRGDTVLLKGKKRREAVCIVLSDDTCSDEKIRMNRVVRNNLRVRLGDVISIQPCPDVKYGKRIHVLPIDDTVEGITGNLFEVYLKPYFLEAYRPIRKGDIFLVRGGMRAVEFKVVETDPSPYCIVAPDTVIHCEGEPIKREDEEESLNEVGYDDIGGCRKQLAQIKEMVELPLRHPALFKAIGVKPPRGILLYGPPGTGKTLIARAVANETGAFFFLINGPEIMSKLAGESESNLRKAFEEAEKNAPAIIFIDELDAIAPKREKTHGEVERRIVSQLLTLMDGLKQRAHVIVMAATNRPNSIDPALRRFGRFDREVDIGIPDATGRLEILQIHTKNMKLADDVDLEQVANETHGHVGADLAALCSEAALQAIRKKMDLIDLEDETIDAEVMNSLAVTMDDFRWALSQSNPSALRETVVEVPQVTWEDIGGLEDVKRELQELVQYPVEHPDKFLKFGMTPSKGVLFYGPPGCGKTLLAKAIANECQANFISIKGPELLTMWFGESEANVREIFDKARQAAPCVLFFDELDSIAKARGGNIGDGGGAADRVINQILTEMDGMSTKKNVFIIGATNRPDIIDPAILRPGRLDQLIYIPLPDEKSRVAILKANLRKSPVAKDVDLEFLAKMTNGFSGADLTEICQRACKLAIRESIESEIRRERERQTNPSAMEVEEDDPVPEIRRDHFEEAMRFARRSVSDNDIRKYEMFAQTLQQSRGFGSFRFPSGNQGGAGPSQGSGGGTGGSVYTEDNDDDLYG
PfM18AAP inh-2 – PfM18AAP inhibition, confirmation; inhibition, % at 7.35 µM; shares compounds with PfM18AAP inh-1; recombinant PfM18AAP, H-Glu-NHMec fluorogenic cleavage; actives 28% (n = 2,400);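 active = mean inhibition over replicate wells above the hit cutoff set for the earlier primary screen, cut at about 29% in these data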;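 note: 0% = median of test compound wells and 100% = 2 mM ZnCl2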
CTSL1 counter – Cathepsin L (human) inhibition, confirmation | shares compounds with PfM18AAP inh-1 | purified cathepsin L1, Z-Leu-Arg-MCA fluorescence | inhibition, % at 5.96 µM | 2,400 tested, under 10 active | AID 2178;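 active = average inhibition across replicates above the hit cutoff set in the earlier primary screen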;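 note: 0% = median of test compound wells and 100% = Z-Phe-Ala-diazomethylketone 1 µM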
Starred values were filed as active, the others as inactive; nt = not tested or not shown. Only some compounds are listed: those with a hit (about 4.5% of all), similar ones and a draw of the others.

SMILES | NS3 helicase inh | CHOP UPR activ | CHOP inhibitor | PfM18AAP inh-1 | XBP1 UPR activ | p97 inhibitor | PfM18AAP inh-2 | CTSL1 counter
C=CCNC(=S)NNc1nc2sc3c(c2c(=O)[nH]1)CC(C)(C)OC3 | 0 | 1 | nt | 34* | -6 | nt | 17 | 1
CN(C)S(=O)(=O)c1cc(NC(=O)COC(=O)c2nc(Cl)ccc2Cl)ccc1Cl | nt | -2 | nt | nt | -1 | nt | nt | nt
CC(C(=O)OCC(=O)c1ccc([N+](=O)[O-])cc1)N1C(=O)C2C3CCC(C3)C2C1=O (centres undefined) | 3 | 1 | 19 | 41* | -3 | -1 | -11 | -1
Cc1ccc(N/C=C(\C2OC(=O)c3ccccc32)[N+](=O)[O-])c(C)c1 (centres undefined) | 13 | 0 | 4 | 51* | -4 | -2 | -36 | 5
Oc1ccc(/C=N/NC(=S)NCCN2CCOCC2)c(O)c1 | 5 | -1 | 27 | 52* | -4 | 1 | 27 | 12
CCOC(=O)CNC(=O)CN1CCC(c2nc3ccccc3[nH]2)CC1 | 5 | 2 | nt | -12 | 3 | nt | nt | nt
CCOc1cc(C2C(C(=O)c3ccc(C)cc3)=C(C(=O)OC)Nc3nnnn32)ccc1O (centres undefined) | -3 | 2 | 11 | 57* | -3 | -3 | -25 | 0
Cc1onc(-c2ccccc2)c1C(=O)NC(=S)NNC(=O)c1ccc(O)cc1 | 6 | 3 | 65 | 20 | -2 | 5 | nt | nt
CC(=O)NC1=NC(=O)/C(=C/c2cc(C)n(-c3cccc(C(=O)O)c3)c2C)S1 | 28 | 1 | 1 | 33* | -3 | -2 | -33 | -3
CCN1C(=O)C(=Cc2cccc(OC)c2Oc2ccc([N+](=O)[O-])cc2[N+](=O)[O-])SC1=S | 4 | 2 | nt | 12 | 1 | nt | nt | nt
O=C(NCc1n[nH]c(=S)n1-c1ccc(Br)cc1)c1cccs1 | -9 | 1 | 13 | 34* | 0 | 1 | -12 | -8
CC1Cc2ccccc2N1C(=O)CN1C(=O)NC(C)(CCc2ccccc2)C1=O (centres undefined) | -22 | 2 | nt | -18 | -4 | nt | nt | nt
COc1ccccc1NC(=O)COC(=O)CCc1ccc(S(=O)(=O)N2CCOCC2)cc1 | nt | 0 | nt | nt | -3 | nt | nt | nt
Fc1ccc(CNc2ccc(CNc3ncn[nH]3)cc2)cc1 | 1 | nt | 26 | 32* | nt | 1 | -26 | -1
NC(=O)C1CCN(C(=O)c2cccc(S(=O)(=O)N3CCCC3)c2)CC1 | nt | 0 | nt | nt | -2 | nt | nt | nt
O=C1CCCC2=C1C(c1ccc(O)c(O)c1)Nc1ccc3ncccc3c12 (centres undefined) | 30 | 2 | -3 | 78* | -5 | 7 | 78* | 1
O=C(Cc1ccc([N+](=O)[O-])cc1)c1c(O)cc(O)cc1O | -5 | 0 | -12 | 44* | 2 | 4 | 21 | -9
C[n+]1cccc(C2C(C#N)=C(N)Oc3c2ccc2ccccc32)c1 (centres undefined) | -20 | 3 | -25 | 38* | 4 | 5 | -26 | -6
O=[N+]([O-])c1ccc(Nc2nc(N/N=C/c3cccc(F)c3)nc(N3CCCC3)n2)cc1 | -44 | 9 | 16 | 44* | 3 | 6 | -35 | 0
CN1C(C(=O)NCc2ccc(OC(F)(F)F)cc2)CC2Cn3c(nc4cc(Cl)c(Cl)cc43)C21 (centres undefined) | nt | 4 | 33 | nt | -3 | nt | nt | nt
C=CCN(CC=C)C(=O)COC(=O)c1ccc(Sc2ncn[nH]2)c([N+](=O)[O-])c1 | 6 | -1 | 4 | 84* | -2 | 4 | 80* | -1
Cc1cc([N+](=O)[O-])c(C)cc1-c1ccc(/C=N/n2cnnc2)o1 | 0 | 1 | nt | 15 | 0 | nt | nt | nt
CC(C)(C)NC(=O)C1Cc2ccccc2CN1S(=O)(=O)c1ccc(F)cc1 (centres undefined) | -13 | 1 | 6 | 1 | 0 | 3 | nt | nt
Cc1cccc(NC(=O)CSc2nc3[nH]ncc3c(=O)n2-c2ccccc2)c1 | 0 | 0 | 4 | 36* | 2 | 5 | -2 | 3
CSc1n[nH]c2nc3c(c(=O)n12)C1(CCCC1)Cc1ccccc1-3 | 4 | 0 | -9 | -3 | 0 | 4 | nt | nt
SMILES | NS3 helicase inh | CHOP UPR activ | CHOP inhibitor | PfM18AAP inh-1 | XBP1 UPR activ | p97 inhibitor | PfM18AAP inh-2 | CTSL1 counter
Cc1ccc(C(=O)NCC(=O)NCC(=O)OCC(=O)c2ccc([N+](=O)[O-])cc2)cc1 | -1 | -1 | -5 | 33* | 0 | 2 | 1 | 1
C=CCc1cccc(/C=N/c2ncn[nH]2)c1O | -3 | 1 | 7 | 57* | -1 | 4 | 43* | -4
CC(=O)C1CCCN(C(=O)c2ccc3nc(Cc4cccc(Cl)c4)oc3c2)C1 (centres undefined) | 10 | -2 | nt | 0 | -2 | nt | nt | nt
COc1cc(Cl)ccc1NC(=S)N(CCCN1CCOCC1)Cc1cn(C)c2ccccc12 | -26 | 1 | -7 | 32* | -2 | 1 | -1 | 3
CCc1ccc(NC(=O)Nn2cnnc2)cc1 | 10 | 2 | nt | 55* | -3 | nt | 30* | -4
C/C(=N\Nc1ccc(Cl)c(C(=O)O)c1)c1ccccn1 | 12 | 2 | 5 | 19 | -1 | 7 | nt | nt
CCCN1CCN(C(=S)Nc2ccc(S(N)(=O)=O)cc2)CC1 | 3 | 1 | 14 | 9 | -4 | 4 | nt | nt
Cc1cc(-c2ccc(/C=N/n3cnnc3)o2)ccc1Cl | -8 | 0 | 44 | 16 | -1 | 1 | nt | nt
CC1=C(C(=O)Nc2ccc(C(=O)NC(C)c3ccccc3)cc2)SCCO1 (centres undefined) | -14 | -2 | nt | -8 | -2 | nt | nt | nt
COC(=O)Cc1ccc(O)c(N)c1 | 11 | 1 | 13 | 54* | 2 | 1 | 61* | 0
Cc1cccc(Nc2sc(C(=O)c3cc4cc(Cl)ccc4o3)c(N)c2C#N)c1 | 3 | 2 | -12 | 3 | 0 | 0 | nt | nt
Cc1ccc(/C=c2\sc3n(c2=O)CN(c2cccc(Br)c2)CN=3)o1 | 7 | -1 | -16 | 37* | -1 | 2 | -58 | -2
CCc1ccccc1NC(=S)Nn1cnnc1 | 20 | 1 | nt | 76* | -3 | nt | 70* | -7
CCN(CC)CCN(C(=O)c1ccc2ncsc2c1)c1nc2cc3c(cc2s1)OCO3 | -11 | -2 | nt | 47* | -9 | nt | -5 | 6
CCOC(=O)CNC(=S)n1ncnc1N | 11 | -2 | -5 | 58* | -3 | 3 | -14 | 2
C/C(=N\Nc1nc(C)cc(-c2ccccc2)n1)c1ccc(C)o1 | 1 | 0 | -1 | 52* | 2 | 1 | -34 | -1
O=C(O)C1OC(Oc2cc3oc(-c4ccccc4)cc(=O)c3c(O)c2O)C(O)C(O)C1O (centres undefined) | 1 | 2 | -6 | 44* | -1 | 11 | 13 | -1
Cc1ccc(N2CC(NS(=O)(=O)c3cccs3)CC2=O)cc1 (centres undefined) | nt | 0 | nt | nt | 1 | nt | nt | nt
